In the library only some 3.1% were active in any assay of this set; here they are far more common.
Ecoli rRNA inh: selective bacterial rRNA inhibition in E. coli; E. coli WT GFP vs humanized-ribosome RFP mutants, fluorescence, 24 h; hits give low values; DMSO median 0, no signal -100; hit rate 1.6% among 350,000; GFP signal change (wild-type ribosome), % (test concentration not listed);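 active = significant combined selectivity score with lowered wild-type GFP, culture density cut under 30%, mutant RFP and density less affected; inactive = any of these conditions unmet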
CFTR F508del cor: correctors of CFTR F508del function in bronchial epithelial cells | CFBE cells, YFP halide quenching; stimulated with forskolin plus potentiator P3; % fluorescence drop versus neutral controls | activity (quench increase), % at 7.58 µM | hit rate 0.36% among 350,000;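 active = mean added fluorescence quench of at least 8% versus neutral control, with both replicates also reaching 8%; inconclusive = only one of the mean or replicate conditions met; inactive = mean below 8% and not both replicates reaching 8%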;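 also: cells transiently co-express mutant CFTR-F508del with the halide-sensitive YFP; corrector assay measuring rescue of mutant channel to the surface after 24 h compound exposure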
S100A4 inh HTS: blocks human S100A4 binding to myosin IIA peptide. P26447. S100A4/TAMRA-MyoIIA peptide fluorescence polarization. inhibition, % at 10.7 µM. hit rate 0.14% among 360,000. AID 652163;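 active = mean inhibition of at least 70% across replicates, with every replicate also reaching that level; inconclusive = mean inhibition reaches 70% but some replicates fall short; inactive = mean inhibition below 70%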
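Material: S100A4 monomer protein | Medium: HEPES pH 7.2 with CaCl2, KCl, NaCl, DTT, Triton | Reagent: Labelled myosin peptide probe, 5 nM | Doses: One dose per compound | Times: 5 min incubation before reading | Benchmarks: Neutral control DMSO, positive control TFP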
ERAP1 HTS inh: inhibitors of human ERAP1 aminopeptidase | Q9NZ08 | recombinant ERAP1, Leu-AMC fluorescence, 60 min | inhibition, % at 10.7 µM | hit rate 0.15% among 340,000 | AID 652197;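 active = mean replicate inhibition of at least 30%, or all replicates individually reaching that 30% level; inactive = mean below 30% and not every replicate reaching it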;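 also: 0% = neutral control wells and 100% = L-leucinethiol positive control wells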
Target sequence (Q9NZ08 whole entry, looked up): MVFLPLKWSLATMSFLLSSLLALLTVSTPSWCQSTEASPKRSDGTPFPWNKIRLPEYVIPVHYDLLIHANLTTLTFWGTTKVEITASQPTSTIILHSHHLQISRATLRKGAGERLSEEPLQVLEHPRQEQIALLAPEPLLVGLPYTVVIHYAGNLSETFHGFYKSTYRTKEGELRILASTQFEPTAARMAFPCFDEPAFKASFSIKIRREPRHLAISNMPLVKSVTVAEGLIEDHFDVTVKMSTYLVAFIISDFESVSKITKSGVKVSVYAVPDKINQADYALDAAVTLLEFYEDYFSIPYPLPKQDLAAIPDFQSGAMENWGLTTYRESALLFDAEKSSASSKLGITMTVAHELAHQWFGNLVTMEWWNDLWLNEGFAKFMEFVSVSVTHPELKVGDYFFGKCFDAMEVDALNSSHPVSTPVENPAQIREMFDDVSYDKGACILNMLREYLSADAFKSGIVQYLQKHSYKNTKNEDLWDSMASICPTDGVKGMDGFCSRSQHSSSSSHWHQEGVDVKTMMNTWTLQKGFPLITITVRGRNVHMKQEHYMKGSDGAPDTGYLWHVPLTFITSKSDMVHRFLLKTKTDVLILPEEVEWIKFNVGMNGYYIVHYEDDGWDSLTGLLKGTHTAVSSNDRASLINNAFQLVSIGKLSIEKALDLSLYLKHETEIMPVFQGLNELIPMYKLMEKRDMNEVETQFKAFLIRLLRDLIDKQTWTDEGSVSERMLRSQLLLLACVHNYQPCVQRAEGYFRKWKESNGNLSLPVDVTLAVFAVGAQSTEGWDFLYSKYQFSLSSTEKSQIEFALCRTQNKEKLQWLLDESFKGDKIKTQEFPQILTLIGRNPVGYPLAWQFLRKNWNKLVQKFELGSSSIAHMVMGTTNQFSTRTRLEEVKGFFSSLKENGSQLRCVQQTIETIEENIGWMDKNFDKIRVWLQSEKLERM
SIRT5 inh: sirtuin-5 (human) deacylase inhibition; hit rate 1.1% among 330,000; inhibition, % at 15 µM; Q9NXA8; Purified SirT5, succinyl-peptide AMC, trypsin-coupled fluorescence; AID 652115; in the data active = inhibition above about 15%; inconclusive = no clear call, values can overlap the other calls
AID977621: wild-type E. coli growth inhibition versus H69 humanized strain – H69 mutant RFP, wild-type GFP, cherry-pick, dose response | shares compounds with Ecoli rRNA inh | fluorescence, 24 h | activity change, negative = inhibition at 50 µM | 1,900 tested, under 10 active;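 active = Wild-type ribosome reporter drop at least double the humanized mutant ribosome reporter drop, growth loss under a set limit; inconclusive = no clear call, values can overlap the other calls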;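 also: wild-type GFP and H69 mutant RFP strains grown together 50/50 in each well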
AID977628: E. coli growth inhibition, wild-type GFP versus h24 humanized RFP strain, dose response, h24 mutant RFP vs wild-type GFP, cherry-pick; activity change, negative = inhibition at 50 µM; shares compounds with Ecoli rRNA inh; 1,900 tested, under 10 active; E. coli WT GFP strain growth, fluorescence, 24 h; AID 977628;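 active = compound lowering the normal-ribosome reporter at least twice as much as the humanized-ribosome reporter, growth loss under a set limit; inconclusive = no clear call, values can overlap the other calls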;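 also: wild-type GFP and h24 humanized RFP strains co-cultured 1 to 1 per well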
Numbers without * were called inactive; ? = inconclusive; . = not tested or not shown.

SMILES	Ecoli rRNA inh	CFTR F508del cor	S100A4 inh HTS	ERAP1 HTS inh	SIRT5 inh	AID977621	AID977628
CN(C)CC(=O)N1CCCCN2[C@H](C1)[C@H](c1ccc(-c3ccccc3)cc1)[C@@H]2CO	2.3	-2.6	-0.7	-1.4	0.3	.	.
COc1ccc(NC(=O)Nc2ccc(N3CCOCC3)c3nonc23)c(OC)c1	7.0	-4.4	-3.6	-3.4	-1.1	.	.
CNC[C@H]1OCCCC[C@H](C)Oc2ccc(N(C)C)cc2C(=O)N([C@@H](C)CO)C[C@@H]1C	9.5	1.2	9.1	-6.3	0.1	.	.
O=C(O)c1ccc(Cl)c(S(=O)(=O)Nc2ccccc2Cc2ccccc2)c1	-19.3*	3.3	-0.8	-4.5	-0.3	.	?
CC(C)NC(=O)Nc1cccc2c1O[C@@H](CN(C)Cc1ccc(-c3ccccc3)cc1)[C@@H](C)CN([C@@H](C)CO)C2=O	-4.5	1.6	-24.3	-0.5	-2.9	.	.
O=C1CCCCn2cc(nn2)COC[C@H](c2ccccc2)N1	3.8	.	.	.	.	.	.
Cc1ccccc1OCc1nc2ccccc2n1C	-27.2*	4.0	-6.2	-2.1	.	.	-0.211
O=C(O)C1(Nc2ccc([N+](=O)[O-])cc2[N+](=O)[O-])CCCC1	-16.1*	-3.7	3.5	3.3	3.2	-17	-9.39
O=C(C[C@H]1CC[C@H](NC(=O)Nc2cc(F)ccc2F)[C@H](CO)O1)Nc1ccc(-c2ccccc2)cc1	-5.0	1.8	-1.2	-0.4	3.2	.	.
CCOC(=O)CN1C(=O)C(CC)Oc2ccc(Cl)cc21 (stereo unspecified)	-30.2*	-0.9	0.4	0.8	-2.7	-14	-15.7
O=C(C1CCC1)N1CCCCN2[C@H](C1)[C@H](c1ccc(C#CC3CCCC3)cc1)[C@@H]2CO	.	-1.5	0.1	-1.8	11.8	.	.
C=C(C)Cn1c(=O)c2c(nc3n2CC(C)CN3Cc2ccccc2)n(C)c1=O (stereo unspecified)	-23.8*	0.5	-11.6	1.7	-2.9	-15.6	?
O=C(C[C@@H]1C[C@@H]2c3cc(NC(=O)CC4CC4)ccc3O[C@@H]2[C@H](CO)O1)NCCN1CCCCC1	9.6	2.4	7.0	10.1	-0.5	.	.
CCOC(=O)[C@@H]1[C@H]2COc3cc(OC)ccc3[C@H]2N2C(=O)N(c3cccc(F)c3)C(=O)[C@]12C	12.3	3.3	-1.7	0.4	.	.	.
CC(NC(=S)NC(=O)c1ccccc1)c1ccccc1 (stereo unspecified)	-14.1	0.8	-2.2	2.5	5.0	.	.
CC(C)Sc1sc(C(=O)O)c(-c2ccc(Cl)cc2)c1C#N	-43.3*	-1.1	4.1	4.4	-1.7	-7.92	.
COc1cc(C2CC(=O)Oc3cc(C)cc(C)c32)cc(OC)c1OC (stereo unspecified)	-21.6*	-1.3	-4.7	.	-4.2	.	-11.5
CCN(CC)C(=S)SC1=CCS(=O)(=O)C1	-4.2	-3.5	6.9	8.7	-4.6	.	.
O=[N+]([O-])c1ccc(O)c(CSc2nnnn2-c2ccccc2)c1	-26.2*	1.1	0.9	2.3	4.2	-27.7	-12.6
C[C@@H]1CN([C@H](C)CO)C(=O)Cc2cc(NC(=O)CCC(F)(F)F)ccc2O[C@H]1CN(C)Cc1ccc(Cl)c(Cl)c1	-2.4	-0.9	5.5	0.8	2.0	.	.
CCOC(=O)c1cc2nc(-c3ccccc3)cc(C)n2n1	-29.0*	-2.9	-4.8	3.4	-4.0	-19.2	?
Cc1ccccc1S(=O)(=O)N1C[C@H]2CON(C)[C@H]2C[C@H]1c1cccc(-c2ccc(C#N)cc2)c1	-18.4*	0.6	-1.8	0.7	-5.4	?	.
CCOc1ccc(S(=O)(=O)N(C)c2ccc(OCC(=O)NCc3cccnc3)cc2)cc1	-19.5*	-1.9	3.5	-1.6	.	3.34	-9.21
CCOC(=O)c1c(NC(=O)CN2CCC(C)CC2)sc(C)c1C	-21.2*	-1.4	-11.0	-0.6	-3.6	2.21	-13.9
Fc1ccc(-c2nc3c(Cl)cc(C(F)(F)F)cn3c2Cc2ccsc2)cc1	-17.2*	-2.7	-4.0	.	-3.3	-12.4	-6.75
SMILES	Ecoli rRNA inh	CFTR F508del cor	S100A4 inh HTS	ERAP1 HTS inh	SIRT5 inh	AID977621	AID977628
CCc1nc2ccccc2c(C(=O)OCC(=O)NC(=O)c2cccn2C)c1C	-24.5*	-2.3	-5.4	.	8.6	?	-4.09
CC(C)CN1C(=O)c2ccc(C(=O)Nc3ccncc3)cc2C1=O	-24.9*	2.4	-1.8	-1.4	-3.9	.	-9.15
O=C(Nc1ccc(Cl)c(Cl)c1)N[C@@H]1CC[C@@H](CCn2cc(C3CCCCC3)nn2)O[C@H]1CO	-42.2*	-1.5	39.9	-0.3	-3.5	?	?
Cc1ccc(-c2cc[n+](Cc3ccccc3)cc2)cc1	-32.0*	-3.9	2.7	-3.3	-14.7	-7.76	?
O=C(C[C@@H]1CC[C@H](NC(=O)c2ccccn2)[C@@H](CO)O1)NCc1cccc(F)c1	0.4	-1.0	6.3	-0.3	-10.9	.	.
COc1cccc(S(=O)(=O)N2CCCCN3[C@H](CO)[C@@H](c4ccc(C#CC(C)C)cc4)[C@H]3C2)c1	-47.2*	0.6	-3.2	3.0	13.5	.	?
Cc1ccc(-c2csc(N)n2)cc1	-19.3	-3.4	3.0	-6.6	.	.	.
CN(C(=O)c1cccc(NC(=O)Cc2cccc(NC(=O)C3CCN(C(=O)CCc4ccccc4)CC3)c2)c1)C1CC1	-37.9*	-2.5	-0.1	.	3.2	.	?
O=C(CCC1CCCN(C(=O)c2ccsc2)C1)N1CCN(c2ccccn2)CC1 (stereo unspecified)	-18.5*	-0.4	-3.3	-0.6	0.2	-3.6	-3.5
O=C(Cc1c(F)cccc1Cl)N(Cc1ccccc1)c1ccccn1	-20.9*	0.3	-10.7	-0.6	-3.4	4.97	-5.9
CCc1nnc(NS(=O)(=O)c2ccc(NC(=O)c3cc(Cl)ccc3Cl)cc2)s1	-49.5	0.8	2.0	-8.3	1.9	.	.
C[C@H](CO)N1C[C@H](C)[C@H](CN(C)S(=O)(=O)c2ccc(C#N)cc2)Oc2ncc(/C=C/c3ccccc3)cc2C1=O	-5.7	2.6	0.5	3.7	3.8	.	.
CCCn1nnnc1NCc1ccccc1OCc1cccs1	-20.1*	2.1	-8.5	0.0	-5.4	-10.3	.
CC[n+]1c(C)sc2c(C)cc(C)cc21	12.2	.	-0.9	21.1	-4.7	.	.
O=C(Nc1ccc(S(=O)(=O)NC2=NCCCCC2)cc1)c1ccc([N+](=O)[O-])s1	-20.4*	-1.0	-3.2	5.0	-0.6	?	-4.13
Cc1ccccc1CSc1nnc(-c2ccccn2)n1C	-20.9*	0.1	5.8	0.5	-2.6	-7.18	?
CN(C)C(=O)c1ccc(-c2ccc([C@@H]3[C@@H](C#N)N(C(=O)C4CC4)[C@H]3CO)cc2)cc1	0.9	-0.9	-3.1	5.2	2.3	.	.

Assay outcomes deposited in PubChem by Broad Institute.
